Measurements taken from ChEMBL document CHEMBL4033659, “Novel lipid-mimetic prodrugs delivering active compounds to adipose tissue” (Eur J Med Chem, 2017).

Columns and labels:
[1] = target: T1, Pancreatic triacylglycerol lipase (Sus scrofa, UniProt P00591); assay: Prodrug conversion assessed as porcine pancreatic lipase-mediated formation of 10-((4-(3,5-dimethoxystyryl)phenoxy)carbonylamino)decanoic acid by measuring hydrolysis rate constant K3 by HPLC/UV analysis; type: ADME; conditions: pig
T1 sequence (P00591 whole entry): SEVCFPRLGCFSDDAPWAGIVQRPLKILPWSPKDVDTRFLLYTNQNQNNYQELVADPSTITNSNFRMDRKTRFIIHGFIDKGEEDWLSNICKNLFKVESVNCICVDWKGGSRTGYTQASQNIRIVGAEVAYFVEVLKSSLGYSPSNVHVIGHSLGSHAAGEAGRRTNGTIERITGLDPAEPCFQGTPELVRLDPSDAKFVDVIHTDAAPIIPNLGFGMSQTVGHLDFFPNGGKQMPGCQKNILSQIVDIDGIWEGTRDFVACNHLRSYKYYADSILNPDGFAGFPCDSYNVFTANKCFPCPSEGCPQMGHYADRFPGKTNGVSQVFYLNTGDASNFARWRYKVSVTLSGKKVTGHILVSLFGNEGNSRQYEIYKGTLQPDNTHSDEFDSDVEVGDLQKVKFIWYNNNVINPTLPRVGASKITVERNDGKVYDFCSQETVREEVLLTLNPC

[2] = system: Blood; assay: Drug uptake in C57BL mouse bloodstream at 176 umol/kg administered with high fat diet after 2 weeks by HPLC/UV analysis; type: ADME, tissue-based; conditions: po, 336 h
Method in brief: (§1)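 Mice received the lipid-mimetic derivatives chronically for 2 weeks. Pterostilbene and its metabolites were then quantified in blood and organs, and values are reported as mean ± st. dev. across animals.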

[3] = Drug uptake in C57BL mouse subcutaneous adipose tissue at 176 umol/kg administered with high fat diet after 2 weeks by HPLC/UV analysis; type: ADME; conditions: in vivo, po, 336 h; method in brief: as §1
[4] = Drug uptake in C57BL mouse visceral adipose tissue assessed as retention time at 176 umol/kg administered with high fat diet after 2 weeks by HPLC/UV analysis; type: ADME; conditions: in vivo, po, 336 h
[5] = system: Liver; assay: Drug uptake in C57BL mouse liver at 176 umol/kg administered with high fat diet after 2 weeks by HPLC/UV analysis; type: ADME, tissue-based; conditions: in vivo, po, 336 h; method in brief: as §1
[6] = target: T1, Pancreatic triacylglycerol lipase; assay: Prodrug conversion assessed as porcine pancreatic lipase-mediated formation of 2-(10-((4-(3,5-dimethoxystyryl)phenoxy)carbonylamino)decanoyloxy)-3-hydroxypropyl oleate by measuring hydrolysis rate constant K1 by HPLC/UV analysis; type: ADME; conditions: pig
[7] = Drug uptake in C57BL mouse visceral adipose tissue at 176 umol/kg administered with high fat diet after 2 weeks by HPLC/UV analysis; type: ADME; conditions: in vivo, po, 336 h; method in brief: as §1
[8] = target: T1, Pancreatic triacylglycerol lipase; assay: Prodrug conversion assessed as porcine pancreatic lipase-mediated formation of 1,3-dihydroxypropan-2-yl 10-((4-(3,5-dimethoxystyryl)phenoxy)carbonylamino)decanoate by measuring hydrolysis rate constant K2 by HPLC/UV analysis; type: ADME; conditions: pig
[9] = target: T1, Pancreatic triacylglycerol lipase; assay: Prodrug conversion assessed as porcine pancreatic lipase-mediated formation of 10-((4-(3,5-dimethoxystyryl)phenoxy)carbonylamino)decanoic acid by measuring hydrolysis rate constant K2 by HPLC/UV analysis; type: ADME; conditions: pig
[10] = target: T1, Pancreatic triacylglycerol lipase; assay: Prodrug conversion assessed as porcine pancreatic lipase-mediated formation of 1-(10-((4-(3,5-dimethoxystyryl)phenoxy)carbonylamino)decanoyloxy)-3-hydroxypropan-2-yl oleate, 10-((4-(3,5-dimethoxystyryl)phenoxy)carbonylamino)decanoic acid by measuring hydrolysis rate constant K1 by HPLC/UV analysis; type: ADME; conditions: pig
[11] = target: T1, Pancreatic triacylglycerol lipase; assay: Prodrug conversion assessed as porcine pancreatic lipase mediated formation of 10-((4-(3,5-dimethoxystyryl)phenoxy)carbonylamino)decanoic acid by measuring hydrolysis rate constant by HPLC/UV analysis; type: ADME; conditions: pig

K [1] | Drug uptake [2] | Drug uptake [3] | Retention time [4] | Drug uptake [5] | K [6] | Drug uptake [7] | K [8] | K [9] | K [10] | K [11] | Structure (SMILES)
0.24 h⁻¹ | Not Active | Active | 5.8 to 6.5 min | Active | 3.04 h⁻¹ | Active | 9.49 h⁻¹ |  |  |  | CCCCCCCC/C=C\CCCCCCCC(=O)OCC(COC(=O)CCCCCCC/C=C\CCCCCCCC)OC(=O)CCCCCCCCCNC(=O)Oc1ccc(/C=C/c2cc(OC)cc(OC)c2)cc1
 | Not Active | Active |  | Active |  | Active |  | 46.8 h⁻¹ | 3.24 h⁻¹ | 2.88 h⁻¹ | CCCCCCCC/C=C\CCCCCCCC(=O)OCC(COC(=O)CCCCCCCCCNC(=O)Oc1ccc(/C=C/c2cc(OC)cc(OC)c2)cc1)OC(=O)CCCCCCC/C=C\CCCCCCCC (stereo not given)
